# Source: publication PMC9233146 (Cell chemical biology, 2022)
# pEC50, pIC50: −log10 of the molar value.
# What was measured:
# recombinant FECH [1] = molecular target: T1, recombinant FECH (Homo sapiens, UniProt P22830); assay: 4e-FECH enzyme kinetic analysis; type: biochemical; conditions: vs. substrate mesoporphyrin IX; Vmax consistent, KM increased
# T1 sequence (P22830 55-423): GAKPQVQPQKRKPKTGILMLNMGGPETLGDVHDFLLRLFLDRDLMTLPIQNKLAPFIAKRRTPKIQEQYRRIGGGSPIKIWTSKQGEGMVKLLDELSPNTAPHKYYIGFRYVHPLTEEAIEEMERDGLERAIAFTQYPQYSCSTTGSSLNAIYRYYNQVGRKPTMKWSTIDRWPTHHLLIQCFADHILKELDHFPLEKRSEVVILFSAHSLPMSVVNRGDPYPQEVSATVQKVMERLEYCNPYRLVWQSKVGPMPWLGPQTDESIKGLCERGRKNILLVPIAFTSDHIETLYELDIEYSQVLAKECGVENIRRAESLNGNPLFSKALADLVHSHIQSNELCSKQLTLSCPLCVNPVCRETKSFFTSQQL
# [2] = system: choroidal neovascularization
# PPIX and heme in HRECs = assay: Porphyrin and heme analysis; type: cell-based, human; conditions: 30 μM 4e ± 1 mM 5-ALA
# Procedure, shortened: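 HRECs were grown to 80% confluence and serum-starved overnight. Cells received DMSO or 30 μM test compound for 1 h, then 1 mM 5-ALA or water for a further 2 h. They were pelleted in cold PBS and frozen. Heme and porphyrins were quantified by a core facility following its posted protocols. n=3.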
# [3] = system: FECH activity in HRECs (PPIX accumulation); assay: Protoporphyrin IX buildup assay; type: cell-based, human; conditions: highest dose, co-treated with 5-ALA, 3 hour treatment, vs. DMSO
# [4] = system: Human Retinal Endothelial Cell (HREC); assay: HREC proliferation assay; type: cell-based; conditions: 48 hour treatment, qualitative
# recombinant FECH [5] = molecular target: T1, recombinant FECH; assay: FECH enzymatic activity assay; type: biochemical; conditions: for inhibitory activity against recombinant FECH: qualitative
# HRECs [6] = assay: Scratch wound migration assay; type: cell-based, human; conditions: 8 hour treatment, dose dependent
# Procedure, shortened: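 HRECs were grown to confluence in 96-well plates at 37°C, scratched down the well centre with a pipette tip, and treated with test compound. Brightfield images were taken at 8 h. Cells migrating into the scratch were counted manually in six images per treatment and normalised to DMSO. Replicate runs were live-imaged. n=4 technical.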
# ARPE19 cells [7] = assay: ARPE19 proliferation assay; type: cell-based, human; conditions: 48 hour treatment
# HRECs [8] = assay: In vitro apoptosis assays; type: cell-based, human; conditions: 16 hour treatment, 10, 30 and 100 μM
# Procedure, shortened: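 HRECs on coated chamber slides, 70% confluent, were treated 16 h with vehicle, test compound (10, 30, 100 μM), or positive controls (1 μM staurosporine for caspase, 10 μM DNase I for TUNEL). After 4% PFA fixation: Triton permeabilisation, anti-cleaved caspase-3 (1:200, overnight, 4°C), fluorescent secondary and Hoechst; or a Click-iT TUNEL kit. Stained cells were counted as % of nuclei in three 40x fields. Three biological repeats.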
# [9] = system: COXIV subunit I expression in HRECs; assay: Immunoblot for hemoprotein COXIV subunit I; type: cell-based, human; conditions: 16 hours, dose dependent (10, 30 or 100 μM)
# Procedure, shortened: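 HRECs were treated 16 h with test compound (10, 30 or 100 μM), a reference FECH inhibitor (10 μM) or DMSO. Arms were: 6 h pretreatment with 100 μM succinylacetone or water, or after treatment, medium replaced by EBM-2 with 0.2% serum and 10 μM hemin. Lysate protein (40 μg) was run on 12% SDS-PAGE and PVDF, probed with anti-COX4I1 (1:1000) and β-actin (1:2000). n=3 biological.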
# HRECs [10] = assay: Matrigel-based tube formation assay; type: cell-based, human; conditions: 8 hour treatment, qualitative
# Procedure, shortened: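 Matrigel was solidified 20 min at 37°C. HRECs were added at 15,000/well in EGM-2 and dosed with test compound in DMSO. Tubes were watched by brightfield every 2 h and imaged at 8 h. Total tubule length from six images per treatment was normalised to DMSO controls. n=6 technical.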
# [11] = molecular target: dopamine D2 receptor DRD2S (Homo sapiens, UniProt P14416); assay: SafetyScan off-target analysis, DRD2S; type: cell-based
# dopamine D2 receptor DRD2S, sequence (P14416 1-414 isoform P14416-2): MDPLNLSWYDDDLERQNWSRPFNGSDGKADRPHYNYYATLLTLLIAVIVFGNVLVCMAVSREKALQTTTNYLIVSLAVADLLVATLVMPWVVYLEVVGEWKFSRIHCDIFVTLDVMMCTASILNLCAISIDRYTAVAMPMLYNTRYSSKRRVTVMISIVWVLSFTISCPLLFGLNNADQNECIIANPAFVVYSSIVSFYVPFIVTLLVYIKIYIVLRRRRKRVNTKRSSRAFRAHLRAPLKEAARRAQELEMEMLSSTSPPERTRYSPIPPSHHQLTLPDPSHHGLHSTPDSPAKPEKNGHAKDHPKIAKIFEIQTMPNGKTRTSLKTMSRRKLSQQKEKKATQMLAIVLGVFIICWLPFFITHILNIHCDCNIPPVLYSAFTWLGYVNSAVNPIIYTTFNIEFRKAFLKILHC
# [12] = system: iCEC2 choroidal endothelial cells; assay: iCEC2 proliferation assay; type: cell-based, human; conditions: 48 hour treatment
# HRECs [13] = conditions: ref Basavarajappa et al., 2017; cited from earlier work
# ARPE19 cells [14] = conditions: ref Basavarajappa et al., 2017; cited from earlier work
# [15] = system: Human Retinal Endothelial Cell (HREC); conditions: HRECs; ref Basavarajappa et al., 2017; cited from earlier work
# HRECs [16] = conditions: ref Basavarajappa et al., 2017; cited from earlier work; remark: listed apart in the source
# [17] = recombinant FECH activity assay
compound,measurement,setting,value
"CC(C)(C)c1ccc(-c2nc3[nH]c(CNc4ccc5ccccc5n4)cc(=O)n3n2)cc1 [4e, 2-(4-(tert-Butyl)phenyl)-5-((quinolin-2-ylamino)methyl)-[1,2,4]triazolo[1,5-a]pyrimidin-7(4H)-one]",mode of inhibition,recombinant FECH [1],competitive inhibition
same,"ocular toxicity (fundus images, OCT)","[2]; day 0, 7 and 14 after laser, intravitreal",no obvious signs of toxicity
same,"decrease in lesion volume (agglutinin and GS-IB4 signal, choroidal flat mounts)","[2]; day 14, both tested doses (50 and 100 μM intravitreal)",> 50%
same,OCT lesion volume relative to control,"[2]; day 14, final intravitreal concentrations of 50 μM as well as 100 μM",significantly reduced
same,leakage on fluorescein angiography (FA),"[2]; day 14, qualitative",smaller
same,PPIX level in HRECs,PPIX and heme in HRECs,buildup of FECH substrate PPIX
same,heme level in HRECs,PPIX and heme in HRECs,decrease in heme
same,PPIX accumulation in HRECs,[3],statistically significant PPIX accumulation
same,HREC proliferation (antiproliferative effect),[4],anti-proliferative
same,inhibitory activity against recombinant FECH,recombinant FECH [5],showed inhibitory activity
same,IC50 value (range in words),recombinant FECH [5]; [17],high nanomolar range
same,HREC migration,HRECs [6],blocked the migration ability
same,antiproliferative effect on ARPE19 cells,ARPE19 cells [7],did not have a substantial antiproliferative effect
same,"apoptosis in HRECs (cleaved caspase-3, TUNEL)",HRECs [8],did not lead to apoptosis
same,COXIV subunit I levels in HRECs,[9],decreased COXIV levels
same,HREC tube formation,HRECs [10],blocked tube formation of HRECs
same,pEC50,[11],4.01
same,proliferation of iCEC2 cells,[12],more potent than NMPP
"CCCc1cc(=O)n2nc(CNc3ccc(C)cc3)nc2[nH]1 [5c, 5-Propyl-2-((p-tolylamino)methyl)-[1,2,4]triazolo[1,5-a]pyrimidin-7(4H)-one]",HREC proliferation (antiproliferative effect),[4],anti-proliferative
same,IC50 value (range in words),recombinant FECH [5]; [17],high nanomolar range
same,HREC tube formation,HRECs [10],blocked tube formation of HRECs
"CCCc1cc(=O)n2nc(CNc3ccc(F)c(F)c3)nc2[nH]1 [5k, 2-(((3,4-Difluorophenyl)amino)methyl)-5-propyl-[1,2,4]triazolo[1,5-a]pyrimidin-7(4H)-one]",HREC proliferation (antiproliferative effect),[4],did not affect HREC proliferation
same,inhibitory activity against recombinant FECH,recombinant FECH [5],strongest inhibitory activity
"CCCc1cc(=O)n2nc(CNc3ccc(F)c(Cl)c3)nc2[nH]1 [5i, 2-(((3-Chloro-4-fluorophenyl)amino)methyl)-5-propyl-[1,2,4]triazolo[1,5-a]pyrimidin-7(4H)-one]",HREC proliferation (antiproliferative effect),[4],did not affect HREC proliferation
same,inhibitory activity against recombinant FECH,recombinant FECH [5],strongest inhibitory activity
N-methylprotoporphyrin [NMPP],"inhibition of HREC tube formation, active concentrations",HRECs [13],single-digit micromolar concentrations
same,proliferation of ARPE19 cells,ARPE19 cells [14],did not block proliferation
same,GI50,[15],30 µM
same,FECH activity inhibition,"recombinant FECH [5]; 10 μM, positive control in the screen",completely inhibited
same,pIC50,recombinant FECH [5]; [17],6.35
same,proliferation of iCEC2 cells,[12],antiproliferative
same,"inhibition of HREC migration, active concentrations",HRECs [16],single-digit micromolar concentrations
"CCCc1cc(=O)n2nc(CNc3ccc(Cl)cc3)nc2[nH]1 [5f, 2-(((4-Chlorophenyl)amino)methyl)-5-propyl-[1,2,4]triazolo[1,5-a]pyrimidin-7(4H)-one]",inhibitory activity against recombinant FECH,recombinant FECH [5],potent FECH inhibitors
